≈ marks a conversion by molar mass, not a printed value.

A short description of data set [1]: Stability assessed as half life in phosphate buffer at pH 7.4 by UV-visible spectroscopy. Type of data set: physicochemical. Summed up: (§1)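 Compound in methanolic solution (10 or 20 µL) was added to tempered 7 × 10^-2 M phosphate buffer (2 mL) at pH 7.4 or 5.5, 37 °C. The absorbance decrease at 224 nm was followed by UV/vis.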
Data set [2] deals with Mycobacterium kansasii. The data set is described as follows: Antimycobacterial activity against Mycobacterium kansasii isolate 6509/96 after 14 days. Type of data set: functional. Particulars: isolate 6509/96, 336 h. The essentials: (§2)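 Compounds were added as DMSO solutions to Sula semisynthetic medium at 250, 125, 62, 32, 16, 8, 4, 2 and 1 µmol/L. Two M. kansasii strains were used: CNCTC My 235/80 and clinical isolate 6509/96, each with strain dilution 10^-4. Incubation was at 37 °C, and MIC was read at 7, 14 and 21 days.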

The test system of data set [3] is Mycobacterium kansasii. Nature of the data set: Antimycobacterial activity against Mycobacterium kansasii isolate 6509/96 after 21 days. The format is functional. The note with it: isolate 6509/96, 504 h. The essentials: as §2
For data set [4], the system named is Mycobacterium tuberculosis. Nature of the data set: Antimycobacterial activity against Mycobacterium tuberculosis CNCTC My 331/88 after 21 days. The format is functional. Particulars: CNCTC My 331/88, 504 h. Summed up: (§3)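 Broth dilution in Sula semisynthetic medium, compounds added as DMSO solutions at 250, 125, 62, 32, 16, 8, 4, 2 and 1. Strains came from the Czech National Collection of Type Cultures; the M. tuberculosis inoculum was diluted 10^-3. Cultures were incubated at 37 °C, and MIC was read after 7, 14 and 21 days.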

For data set [5], the system named is Mycobacterium kansasii. Nature of the data set: Antimycobacterial activity against Mycobacterium kansasii CNCTC My 235/80 after 14 days. Type of data set: functional. The note with it: CNCTC My 235/80, 336 h. Summed up:
as §2

Data set [6] can be described thus: Stability assessed as half life in phosphate buffer at pH 5.5 by UV-visible spectroscopy. Type of data set: physicochemical. Summed up: as §1
The subject of data set [7] is Mycobacterium kansasii. Nature of the data set: Antimycobacterial activity against Mycobacterium kansasii isolate 6509/96 after 7 days. The format is functional. Particulars: isolate 6509/96, 168 h. The essentials: as §2
Data set [8] concerns Mycobacterium tuberculosis. Nature of the data set: Antimycobacterial activity against Mycobacterium tuberculosis CNCTC My 331/88 after 14 days. The format is functional. Particulars: CNCTC My 331/88, 336 h. The essentials: as §3
The subject of data set [9] is Mycobacterium avium. The data set is described as follows: Antimycobacterial activity against Mycobacterium avium CNCTC My 330/88 after 14 days. Type of data set: functional. The note with it: CNCTC My 330/88, 336 h. Summed up: as §3
The nature of data set [10]: Lipophilicity, log K by HPLC. The format is physicochemical. Summed up: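 Capacity factors k were measured by RP-HPLC and log k was calculated from them.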
Data set [11] relates to Mycobacterium avium. The data set is described as follows: Antimycobacterial activity against Mycobacterium avium CNCTC My 330/88 after 21 days. Particulars: CNCTC My 330/88, 504 h. Type of data set: functional. The essentials:
as §3

Data set [12] deals with Mycobacterium kansasii. Nature of the data set: Antimycobacterial activity against Mycobacterium kansasii CNCTC My 235/80 after 7 days. Particulars: CNCTC My 235/80, 168 h. Type of data set: functional. The essentials:
as §2

Data set [13] is described as follows: Selectivity index, ratio of EC50 for human HCT8 cells to MIC for Mycobacterium tuberculosis CNCTC My 331/88. The format is functional, HCT-8. The essentials:
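SI is EC50 in HCT-8 cells divided by the M. tuberculosis MIC. HCT-8 cells were grown in EMEM with 5% FBS at 37 °C under 5% CO₂, trypsinised and seeded at 2 × 10⁵ cells/mL. After 24 h the medium was replaced with compound in DMSO. Controls were DMSO alone and 20% DMSO. Absorbance was read at 450 nm 4 h after reagent addition, in triplicate.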

In data set [14] the test system is HCT-8. The data set is described as follows: Cytotoxicity against human HCT8 cells after 72 hrs by XTT assay. The format is functional, cell-based. The note with it: HCT-8, 72 h. The essentials:
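HCT-8 cells were grown in EMEM with 5% FBS at 37 °C under 5% CO2. They were harvested with trypsin, seeded at 2 × 10^5 cells/mL and left 24 h. Medium was then replaced with compound in DMSO. DMSO-only wells served as the viability control and 20% DMSO as the cytotoxic control. Reagent was added for 4 h and absorbance read at 450 nm. Triplicates; EC50 reported.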
(In general: Tetrazolium assays rely on reduction of a dye to a coloured formazan, in cell work by metabolically active cells.)

Data set [15] deals with Mycobacterium kansasii. Nature of the data set: Antimycobacterial activity against Mycobacterium kansasii CNCTC My 235/80 after 21 days. Type of data set: functional. The note with it: CNCTC My 235/80, 504 h. The essentials: as §2

Consider `O=C(N[C@H](Cc1ccccc1)C(=O)Oc1cc(Cl)ccc1C(=O)Nc1ccc(Cl)cc1)OCc1ccccc1`, for which the half-life in [1] is 22.1 min; in data set [6], 17.9 min. Also, the MIC in [2] was determined as 8 µM (≈ 4.51 µg/mL); in data set [3], 8 µM (≈ 4.51 µg/mL); in [4], 4 µM (≈ 2.25 µg/mL); in data set [5], 8 µM (≈ 4.51 µg/mL); in data set [7] it was 4 µM (≈ 2.25 µg/mL); in [8], 4 µM (≈ 2.25 µg/mL). Moreover, the MIC came out at 8 µM (≈ 4.51 µg/mL) in [9], 8 µM (≈ 4.51 µg/mL) in [11], 4 µM (≈ 2.25 µg/mL) in [12] and 8 µM (≈ 4.51 µg/mL) in data set [15]. Also, in [10], the “log K” value worked out at 1.0315. The Ratio in data set [13] amounted to 26.05. It took 104 µM to reach a half-maximal effect in data set [14] (EC50).

With `CC(C)[C@@H](NC(=O)OCc1ccccc1)C(=O)Oc1cc(Cl)ccc1C(=O)Nc1ccc(Cl)cc1`, the half-life in data set [1] is 20.4 min; in [6], 20.3 min. Besides, the MIC is 8 µM (≈ 4.12 µg/mL) in data set [2]; 8 µM (≈ 4.12 µg/mL) in [3]; 4 µM (≈ 2.06 µg/mL) in data set [4]; 8 µM (≈ 4.12 µg/mL) in [5]; 4 µM (≈ 2.06 µg/mL) in [7]; 4 µM (≈ 2.06 µg/mL) in data set [8]. Further, the MIC in [9] amounted to 8 µM (≈ 4.12 µg/mL); in [11], 16 µM (≈ 8.25 µg/mL); in [12], 4 µM (≈ 2.06 µg/mL); in data set [15], 8 µM (≈ 4.12 µg/mL). Also, the “log K” value in data set [10] is recorded as 0.8816. Also, in data set [13], the Ratio amounted to 13.75. For the same compound, the concentration for a half-maximal effect (EC50) in data set [14] was determined as 107 µM.

As for `CC(C)[C@H](NC(=O)OCc1ccccc1)C(=O)Oc1ccc(Cl)cc1C(=O)Nc1ccc(Br)cc1`, the figures for the half-life in data set [1] and in data set [6] were 14.8 min and 14.3 min, respectively. Moreover, the MIC in data set [2] came out at 8 µM (≈ 4.48 µg/mL); in data set [3] it was 8 µM (≈ 4.48 µg/mL); in data set [4], 4 µM (≈ 2.24 µg/mL); in data set [5], 8 µM (≈ 4.48 µg/mL); in data set [7] it was 8 µM (≈ 4.48 µg/mL); in [8], 4 µM (≈ 2.24 µg/mL). The MIC worked out at 8 µM (≈ 4.48 µg/mL) in [9], 16 µM (≈ 8.96 µg/mL) in [11], 4 µM (≈ 2.24 µg/mL) in data set [12] and 8 µM (≈ 4.48 µg/mL) in [15]. Further, the “log K” value in data set [10] came out at 0.9803. The Ratio in data set [13] worked out at 16.74. The EC50 in [14] turned out to be 122 µM.

With `O=C(N[C@@H](Cc1ccccc1)C(=O)Oc1cc(Cl)ccc1C(=O)Nc1ccc(Cl)cc1)OCc1ccccc1`, the half-life was 25.3 min in [1] and 21.9 min in [6]. In addition, the MIC in data set [2] was 8 µM (≈ 4.51 µg/mL); in data set [3], 8 µM (≈ 4.51 µg/mL); in data set [4] it was 4 µM (≈ 2.25 µg/mL); in data set [5] it was 8 µM (≈ 4.51 µg/mL); in [7], 4 µM (≈ 2.25 µg/mL); in data set [8], 4 µM (≈ 2.25 µg/mL). In addition, the MIC stood at 8 µM (≈ 4.51 µg/mL) in data set [9], 8 µM (≈ 4.51 µg/mL) in data set [11], 4 µM (≈ 2.25 µg/mL) in data set [12] and 8 µM (≈ 4.51 µg/mL) in data set [15]. Besides, in data set [10], the “log K” value came out at 1.0304. The Ratio in data set [13] turned out to be 20.73. This compound also returned an EC50 in data set [14] of 82.9 µM.

As for `CC(C)[C@@H](NC(=O)OCc1ccccc1)C(=O)Oc1ccc(Cl)cc1C(=O)Nc1ccc(Br)cc1`, the half-life is 15 min in data set [1] and 14.8 min in data set [6]. For the same compound, the MIC in data set [2] was 8 µM (≈ 4.48 µg/mL); in data set [3], 8 µM (≈ 4.48 µg/mL); in data set [4] it was 4 µM (≈ 2.24 µg/mL); in [5] it was 8 µM (≈ 4.48 µg/mL); in [7], 8 µM (≈ 4.48 µg/mL); in data set [8], 2 µM (≈ 1.12 µg/mL). Besides, the MIC in [9] worked out at 16 µM (≈ 8.96 µg/mL); in data set [11], 16 µM (≈ 8.96 µg/mL); in data set [12], 4 µM (≈ 2.24 µg/mL); in data set [15], 8 µM (≈ 4.48 µg/mL). In addition, the “log K” value in [10] was 0.9805. Besides, the Ratio in data set [13] was determined as 33.35. In [14], this compound showed an EC50 of 121 µM.

For the compound `O=C(N[C@H](Cc1ccccc1)C(=O)Oc1ccc(Cl)cc1C(=O)Nc1ccc(Br)cc1)OCc1ccccc1`, the half-life in [1] is 34.3 min; in [6] it was 32.5 min. For the same compound, the MIC in data set [2] stood at 8 µM (≈ 4.86 µg/mL); in [3], 8 µM (≈ 4.86 µg/mL); in data set [4] it was 4 µM (≈ 2.43 µg/mL); in data set [5], 4 µM (≈ 2.43 µg/mL); in [7] it was 8 µM (≈ 4.86 µg/mL); in data set [8] it was 2 µM (≈ 1.22 µg/mL). Moreover, the MIC in data set [9] is 8 µM (≈ 4.86 µg/mL); in [11], 16 µM (≈ 9.73 µg/mL); in data set [12], 2 µM (≈ 1.22 µg/mL); in data set [15], 4 µM (≈ 2.43 µg/mL). Further, the “log K” value in data set [10] is reported as 1.1267. Besides, the Ratio in data set [13] came to 10.61. The compound also registered an EC50 in data set [14] of 35.5 µM.

As usually defined, the half-life is the time needed for the level to fall by half in the phase considered. A word on the MIC: it is the lowest concentration found to suppress growth. A lower MIC goes with inhibition by little substance. The EC50 is the concentration that produces a half-maximal response.
